Consider 36 compounds from ChEMBL document CHEMBL1153405, “Complementary three-dimensional quantitative structure-activity relationship modeling of binding affinity and functional potency: a study on alpha4beta2 nicotinic ligands” (J Med Chem, 2009).

Assay [1] addresses T1, Neuronal acetylcholine receptor; alpha4/beta2 (Homo sapiens, UniProt P17787+P43681). Put plainly: Intrinsic activity at human alpha4beta2 nAChR expressed in HEK293 cells assessed as intracellular calcium level by FLIPR assay relative to (-)nicotine. It counts as cell-based. Put shortly: (§1)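 HEK-293 cells stably expressing human α4β2 (subunits cloned from IMR32) were grown in DMEM with 10% FBS at 37 °C and 5% CO2. They were plated on poly-D-lysine for 24 h, then loaded with 2 µM fluo-4/AM for 1.5 h at room temperature. Cells were washed into NMDG Ringer (10 mM CaCl2, pH 7.4) and read by FLIPR at 100 pM–100 µM. Background-subtracted responses were normalized to 100 µM (-)-nicotine, giving pEC50 and maximal efficacy; n = 4-8.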
Background: Calcium flux is commonly read through the fluorescence of an indicator in the cells.

Assay [2] deals with T1, Neuronal acetylcholine receptor; alpha4/beta2. Put plainly: Displacement of [3H]cytisine from human alpha4beta2 nAChR expressed in HEK293 cells. It counts as cell-based. Background: Displacement assays read how much labelled ligand stays bound in the presence of the test substance.
The target is the same in assay [3]. The assay can be described thus: Agonist activity at human alpha4beta2 nAChR expressed in HEK293 cells assessed as intracellular calcium level by FLIPR assay. It counts as functional, cell-based. In a few lines: as §1

T1 sequence (P17787 whole entry): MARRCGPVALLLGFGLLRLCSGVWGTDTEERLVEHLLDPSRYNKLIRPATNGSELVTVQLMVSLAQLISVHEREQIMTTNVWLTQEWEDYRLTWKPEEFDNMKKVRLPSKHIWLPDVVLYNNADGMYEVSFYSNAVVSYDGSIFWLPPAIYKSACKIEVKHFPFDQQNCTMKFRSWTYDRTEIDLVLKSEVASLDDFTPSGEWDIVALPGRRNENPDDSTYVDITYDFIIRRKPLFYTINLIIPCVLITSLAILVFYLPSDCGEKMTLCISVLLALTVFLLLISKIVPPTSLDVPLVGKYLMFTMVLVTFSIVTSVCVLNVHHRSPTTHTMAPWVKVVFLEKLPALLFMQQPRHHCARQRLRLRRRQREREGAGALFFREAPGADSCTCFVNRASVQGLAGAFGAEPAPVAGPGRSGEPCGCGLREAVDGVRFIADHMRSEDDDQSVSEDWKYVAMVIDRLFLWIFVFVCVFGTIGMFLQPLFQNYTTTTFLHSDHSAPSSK
T1 sequence (P43681 whole entry): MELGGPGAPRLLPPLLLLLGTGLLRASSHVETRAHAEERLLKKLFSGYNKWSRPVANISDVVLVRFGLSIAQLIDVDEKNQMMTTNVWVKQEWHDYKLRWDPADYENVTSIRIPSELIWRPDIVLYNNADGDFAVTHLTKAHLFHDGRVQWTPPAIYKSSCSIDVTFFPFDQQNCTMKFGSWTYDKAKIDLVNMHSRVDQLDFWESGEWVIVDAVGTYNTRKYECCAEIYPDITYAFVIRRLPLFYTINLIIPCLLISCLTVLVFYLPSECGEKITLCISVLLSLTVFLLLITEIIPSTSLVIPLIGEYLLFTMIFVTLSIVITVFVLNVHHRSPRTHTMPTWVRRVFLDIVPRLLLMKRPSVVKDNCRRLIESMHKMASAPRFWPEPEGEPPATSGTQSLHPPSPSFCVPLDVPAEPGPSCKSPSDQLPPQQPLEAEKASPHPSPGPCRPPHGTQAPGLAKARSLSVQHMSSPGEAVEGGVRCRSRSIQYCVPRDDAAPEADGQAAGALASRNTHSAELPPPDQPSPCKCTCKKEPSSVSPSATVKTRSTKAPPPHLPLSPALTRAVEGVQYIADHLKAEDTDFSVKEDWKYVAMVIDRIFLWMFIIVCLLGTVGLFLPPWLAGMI

For the compound `Brc1cncc(N2CCCNCCC2)c1`, the Efficacy in assay [1] was found to be 73%. The half-maximal inhibitory concentration (IC50) – broadly, the concentration that inhibits the measured activity by half – in assay [2] was 0.00282 µM. Moreover, in assay [3], the EC50 (in general, the concentration giving half of the maximal effect) was 0.182 µM.

For the compound `Clc1cncc(OC2CCCNC2)c1` (stereo not drawn), the Efficacy in assay [1] came out at 15%. In assay [2], this compound showed an IC50 of 0.24 µM. The half-maximal effective concentration (EC50) in assay [3] is 1.41 µM.

Consider `c1cncc(N2CCCNCC2)c1`, for which, in assay [1], the Efficacy worked out at 94%. In addition, the concentration giving a half-maximal response (EC50) in assay [3] was 0.229 µM.

For `C=COc1cncc(N2CCNCC2)c1`, the Efficacy in assay [1] came to 18%. This compound also showed a concentration for half-maximal inhibition (IC50) in assay [2] of 0.191 µM. Further, the concentration for a half-maximal effect (EC50) in assay [3] is 7.59 µM.

In the case of `C/C=C\Oc1cncc(N2CCCNCC2)c1`, the Efficacy in assay [1] was 45%. In assay [2], this compound gave an IC50 of 0.00129 µM. The EC50 in assay [3] was 2.09 µM.

Consider `C=COc1cc(N2CCCNCCC2)cnc1Br`, for which the Efficacy in assay [1] was found to be 90%. The compound also gave an IC50 in assay [2] of 0.00038 µM. Also, the 50% effective concentration (EC50) in assay [3] was 0.24 µM.

For `C1=C(c2cccnc2)CC2CCCC1N2` (stereo not drawn), the Efficacy in assay [1] amounted to 34%. In assay [2], this compound showed a half-inhibitory concentration (IC50) of 0.00447 µM. Besides, in assay [3], the EC50 is 1.2 µM.

For `c1cncc(OC2CCNC2)c1` (stereo not drawn), in assay [1], the Efficacy was 54%. The same compound had an IC50 in assay [2] of 0.1 µM. Also, the 50% effective concentration (EC50) in assay [3] is 28.8 µM.

In the case of `C=COc1cc(N2CCCNCC2)cnc1Br`, the Efficacy in assay [1] was found to be 80%. For the same compound, the half-inhibitory concentration (IC50) in assay [2] is 0.000646 µM. In assay [3], the concentration for a half-maximal effect (EC50) was 0.11 µM.

As for `CCOc1cc(N2CCCNCC2)cnc1Br`, the Efficacy in assay [1] stood at 78%. This compound also showed a half-maximal inhibitory concentration (IC50) in assay [2] of 0.000871 µM. Also, in assay [3], the EC50 is 0.257 µM.

`Clc1cncc(N2CCCNCCC2)c1`: the Efficacy in assay [1] was found to be 103%. In assay [2], this compound had a half-maximal inhibitory concentration (IC50) of 0.002 µM. Moreover, in assay [3], the EC50 is 0.17 µM.

With `Brc1ccc(N2CCNCC2)cn1`, the Efficacy in assay [1] came to 129%. The compound also gave a half-maximal inhibitory concentration (IC50) in assay [2] of 0.182 µM. In addition, the EC50 in assay [3] is 2.51 µM.

Take `Brc1ccc(N2CCCNCC2)cn1`: the Efficacy in assay [1] is 88%. This compound gave an IC50 in assay [2] of 0.001 µM. The EC50 in assay [3] was 0.0646 µM.

In the case of `Oc1cc(N2CCCNCC2)cnc1I`, the Efficacy in assay [1] came out at 104%. Moreover, in assay [2], the half-inhibitory concentration (IC50) is 0.0219 µM. The EC50 in assay [3] was 0.479 µM.

Turning to `COCCOc1cncc(N2CCCNCC2)c1`, in assay [1], the Efficacy was 42%. In assay [2], this compound showed an IC50 of 0.0024 µM. In assay [3], the concentration giving a half-maximal response (EC50) is 8.71 µM.

Regarding `COc1cncc(N2CCCNCCC2)c1`, the Efficacy in assay [1] was found to be 89%. The IC50 in assay [2] was 0.001 µM. For the same compound, the EC50 in assay [3] is 0.12 µM.

As to `COc1ccc(N2CCCNCC2)cn1`, in assay [1], the Efficacy was determined as 88%. This compound also had an IC50 in assay [2] of 0.17 µM. The EC50 in assay [3] was 11 µM.

With `Brc1ccc(N2CCCNCCC2)cn1`, the Efficacy in assay [1] is 139%. Besides, the half-inhibitory concentration (IC50) in assay [2] is 0.000447 µM. Moreover, the half-maximal effective concentration (EC50) in assay [3] is 0.00129 µM.

Consider `Cc1ncc(N2CCNCC2)cc1Cl`, for which, in assay [1], the Efficacy was 74%. For the same compound, the 50% inhibitory concentration (IC50) in assay [2] was 0.525 µM. The 50% effective concentration (EC50) in assay [3] is 26.9 µM.

Turning to `COc1cncc(C2=CC3CCCC(C2)N3)c1` (stereo not drawn), the Efficacy in assay [1] was 13%. The compound further gave an IC50 in assay [2] of 0.00302 µM. In addition, the EC50 in assay [3] is 4.37 µM.

Take `CCSc1ccc(N2CCCNCC2)cn1`: in assay [1], the Efficacy came out at 53%. This compound also gave a 50% inhibitory concentration (IC50) in assay [2] of 0.17 µM. Also, the concentration for a half-maximal effect (EC50) in assay [3] was 4.47 µM.

For the compound `Clc1cc(N2CCCNCC2)cnc1Br`, in assay [1], the Efficacy stood at 102%. For the same compound, the IC50 in assay [2] was 0.00141 µM. Also, the EC50 in assay [3] is 0.0151 µM.

For the compound `C=COc1cncc(N2CCCNCC2)c1`, in assay [1], the Efficacy was found to be 61%. Further, in assay [2], the IC50 was 0.00501 µM. The concentration giving a half-maximal response (EC50) in assay [3] was 1.1 µM.

In the case of `C1=C(c2cccnc2)CC2CCC1N2` (stereo not drawn), the Efficacy in assay [1] came out at 66%. This compound also showed an IC50 in assay [2] of 0.00676 µM. In addition, the EC50 in assay [3] was 1 µM.

As to `Clc1ncc(N2CCCNCC2)cc1Br`, the Efficacy in assay [1] stood at 85%. Also, the IC50 in assay [2] is 0.00141 µM. In assay [3], the concentration giving a half-maximal response (EC50) was 0.0575 µM.

Take `COc1cc(N2CCNCC2)cnc1Br`: the Efficacy in assay [1] worked out at 68%. Moreover, in assay [3], the half-maximal effective concentration (EC50) is 17 µM.

In the case of `c1cncc(OC2CCCNC2)c1` (stereo not drawn), the Efficacy in assay [1] was 22%. Also, the IC50 in assay [2] is 0.191 µM. Moreover, the EC50 in assay [3] is 32.4 µM.

Take `Clc1ncc(N2CCNCC2)cc1Br`: the Efficacy in assay [1] is 98%. This compound showed an IC50 in assay [2] of 0.229 µM. Moreover, the EC50 in assay [3] is 7.94 µM.

As for `COc1cc(N2CCCNCC2)cnc1Cl`, in assay [1], the Efficacy turned out to be 116%. For the same compound, the IC50 in assay [2] was 0.000676 µM. The EC50 in assay [3] was 0.0912 µM.

Consider `COc1cncc(N2CCCNCC2)c1`, for which, in assay [1], the Efficacy amounted to 66%. The same compound showed a half-maximal inhibitory concentration (IC50) in assay [2] of 0.00191 µM. Also, in assay [3], the EC50 is 1.41 µM.

`c1cncc(N2CCCNCCC2)c1`: in assay [1], the Efficacy amounted to 78%. The IC50 in assay [2] is 0.000891 µM. For the same compound, in assay [3], the half-maximal effective concentration (EC50) is 0.0363 µM.

`c1cncc(OC[C@@H]2CCN2)c1` had an IC50 in assay [2] of 0.00151 µM.

On to `Clc1cncc(N2CCNCC2)c1`, for which the Efficacy in assay [1] amounted to 41%. Besides, the EC50 in assay [3] was 22.9 µM.

Consider `Oc1cncc(N2CCCNCC2)c1`, for which the Efficacy in assay [1] was 120%. This compound gave an IC50 in assay [2] of 0.0024 µM. Further, in assay [3], the EC50 was 0.141 µM.

Take `NC(=O)c1cncc(N2CCCNCC2)c1`: in assay [1], the Efficacy was found to be 56%. Besides, the half-maximal inhibitory concentration (IC50) in assay [2] is 0.02 µM. Also, the EC50 in assay [3] is 12.9 µM.

As to `c1ccc2ncc(N3CCCNCC3)cc2c1`, the Efficacy in assay [1] was 33%. In assay [2], this compound gave a 50% inhibitory concentration (IC50) of 0.00661 µM. Further, the EC50 in assay [3] is 3.63 µM.
